Compounds with a hit are over-represented: about 1.7% of the library has one in this group of screens.
STEP inh: inhibitors of human striatal-enriched phosphatase STEP. inhibition, % at 20 µM. hit rate 0.25% among 360,000. AID 588621. recombinant STEP, OMFP fluorogenic substrate, fluorescence. P54829;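 active means inhibition at 20 µM, scaled per plate between control wells, above about 37%, limit read from the data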;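 further: 0% = DMSO with enzyme and substrate and 100% = substrate only without enzyme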
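Test system: STEP tyrosine phosphatase / Reagent: OMFP at 25 µM / Doses: 20 µM, 1% DMSO / Read-out: percent inhibition scaled to no-enzyme and uninhibited-enzyme controls, plate-pattern corrected / Detection: FITC-channel fluorescence of OMFP product / Medium: Bis-Tris buffer pH 6.0, 2.5 mM DTT, 0.005% Tween 20 / Schedule: 20 min at room temperature, dark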
LMPTP block: LMPTP (human) inhibition. P24666. recombinant LMPTP-A, OMFP fluorogenic substrate, fluorescence intensity. inhibition, % at 20 µM. hit rate 0.22% among 360,000. AID 651560;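 active means compounds that cut the enzyme signal by at least half of the control window in the single-dose screen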;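 further: plate controls were DMSO wells with enzyme plus substrate for no effect and substrate without enzyme for full effect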
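test system = LMPTP-A | amount = 0.625 nM LMPTP-A final | reagent = fluorogenic phosphatase substrate OMFP at 400 µM final | incubation = 50 min at room temperature | benchmarks = no-enzyme low control, uninhibited high control | medium = Bis-Tris pH 6.0, DTT, detergent | signal = fluorescence intensity of OMFP turnover product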
Scp-1 inhibitor: inhibitors of human Scp-1 phosphatase; Recombinant Scp1, phosphopeptide, malachite green phosphate absorbance; inhibition, % at 20 µM; hit rate 0.88% among 340,000; AID 493091;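 active means inhibition above about 50% at 20 µM, limit read from the data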;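 further: plate controls were DMSO wells with enzyme for no effect and wells lacking enzyme for full effect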
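Material – SCP-1 phosphatase catalytic domain, residues 76-261 · Buffer or medium – Acidic Tris acetate buffer with magnesium and detergent · Also added – Phospho 17-mer peptide substrate · Compound – single 20 µM dose, 1% DMSO · Times – 45 min room-temperature reaction, 5 min colour, 30 min stabiliser · Technique – Phosphate-binding colour reagent, absorbance read at 630 nm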
DNMT1 block: blocks human DNA methyltransferase DNMT1. inhibition (reported as % activation of signal), % at 10 µM. P26358. DNMT1 molecular beacon, Hinp1I cleavage, fluorescence. hit rate 0.83% among 360,000. AID 588458; in the data active means inhibition above about 50%
Target sequence (P26358 504-1616 limits assumed): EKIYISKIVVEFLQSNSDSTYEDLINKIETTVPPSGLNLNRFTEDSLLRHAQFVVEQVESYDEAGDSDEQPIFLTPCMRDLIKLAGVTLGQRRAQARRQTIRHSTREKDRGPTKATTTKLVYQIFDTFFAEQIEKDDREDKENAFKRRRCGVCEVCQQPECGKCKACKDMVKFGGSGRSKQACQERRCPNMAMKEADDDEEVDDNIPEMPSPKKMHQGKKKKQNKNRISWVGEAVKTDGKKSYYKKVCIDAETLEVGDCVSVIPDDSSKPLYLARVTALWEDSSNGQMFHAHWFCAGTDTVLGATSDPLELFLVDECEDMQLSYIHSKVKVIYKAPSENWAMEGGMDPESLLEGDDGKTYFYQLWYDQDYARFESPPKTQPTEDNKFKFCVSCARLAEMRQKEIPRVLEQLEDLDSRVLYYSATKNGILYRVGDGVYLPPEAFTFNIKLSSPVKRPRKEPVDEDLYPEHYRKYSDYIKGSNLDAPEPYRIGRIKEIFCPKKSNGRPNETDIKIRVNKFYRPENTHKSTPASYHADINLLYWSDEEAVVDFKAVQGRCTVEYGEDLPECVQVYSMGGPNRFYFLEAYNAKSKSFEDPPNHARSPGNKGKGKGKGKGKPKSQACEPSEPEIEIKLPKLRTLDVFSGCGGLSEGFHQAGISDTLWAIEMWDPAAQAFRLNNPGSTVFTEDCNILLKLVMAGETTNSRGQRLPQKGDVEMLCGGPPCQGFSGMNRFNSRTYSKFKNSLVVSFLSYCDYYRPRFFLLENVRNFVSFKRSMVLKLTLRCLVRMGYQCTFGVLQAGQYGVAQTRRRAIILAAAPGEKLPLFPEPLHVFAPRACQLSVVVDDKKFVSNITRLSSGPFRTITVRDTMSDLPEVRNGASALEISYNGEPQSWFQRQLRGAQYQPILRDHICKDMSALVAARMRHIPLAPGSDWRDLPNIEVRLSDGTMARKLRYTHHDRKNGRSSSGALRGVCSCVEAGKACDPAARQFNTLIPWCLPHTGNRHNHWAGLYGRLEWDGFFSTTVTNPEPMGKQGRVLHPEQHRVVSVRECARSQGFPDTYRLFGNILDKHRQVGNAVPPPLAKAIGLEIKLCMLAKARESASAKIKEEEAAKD
SUMO1 PPI mod: SUMO1-SIM interaction modulation; P63165; SUMO1 binding to a labelled peptide, TR-FRET, 1 h; inhibition, % at 20 µM; hit rate 0.33% among 360,000; AID 602429; in the data active means inhibition above about 37%
Scp1 confirm: Scp-1 (human) inhibition, single-dose confirmed. shares compounds with Scp-1 inhibitor. recombinant SCP-1 catalytic domain, phosphate release, malachite green absorbance. inhibition, % at 20 µM. hit rate 61% among 2,500. AID 540281;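 further: plate controls were DMSO with enzyme for no effect and buffer wells lacking enzyme for full effect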
Scp-1 MG ctr: counter-screen for Scp-1 inhibitors: colorimetric interference; 2,500 tested, under 10 active; Colorimetric interference counterscreen, malachite green absorbance 630 nm; shares compounds with Scp-1 inhibitor; apparent inhibition (interference), % at 20 µM;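 further: compounds added after enzyme reaction finished so only phosphate colour detection is probed; plate controls were DMSO wells with completed Scp-1 reaction for no effect and substrate wells lacking enzyme for full effect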
Scp1 DSF: validation of human Scp-1 inhibitors by thermal shift binding; shares compounds with Scp-1 inhibitor; Recombinant SCP1, Sypro Orange thermal shift Tm; thermal shift relative to vanadate control, % at 40 µM; hit rate 25% among 1,500; AID 540329;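 active means substances whose mean melting-temperature shift, as a percentage of the reference inhibitor's shift, reaches about 5.3%, limit read from the data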;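 further: 0% = Tm of DMSO wells and 100% = Tm with sodium orthovanadate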
* hit, by the source's call; nt = no result shown; ! = not confirmed by another sample.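 How the source made its calls, unless noted: active means inhibition of at least 30% at 20 µM; inactive means the rest.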

SMILES	STEP inh	LMPTP block	Scp-1 inhibitor	DNMT1 block	SUMO1 PPI mod	Scp1 confirm	Scp-1 MG ctr	Scp1 DSF
CCOc1nc(Nc2ccc(OC)cc2)nc(OCC)n1	12.5	-0.4	66.9*	3.1	1.2	29.9	-17.3	nt
C[C@H](CO)N1C[C@H](C)[C@@H](CN(C)C(=O)Nc2ccc3c(c2)OCO3)Oc2c(NC(=O)c3ccncc3)cccc2C1=O	3.0	-1.9	55.8*	22.0	-0.4	4.8	-15.1	nt
CCCC(=O)Nc1ccccc1Sc1ncnc2scc(-c3ccccc3)c12	3.2	0.4	-7.9	11.5	2.0	nt	nt	nt
O=C(CCC1CC(=O)Nc2ccccc21)NCc1ccc(F)cc1 (stereo not drawn)	-1.6	-2.9	-8.4	-9.6	1.2	-8.4	-7.3	nt
CCN(CC)C(=O)Cn1c(C)c(/C=C/c2cc[n+](C)cc2)c2ccccc21	-9.2	-0.1	63.1*	10.3	-93.0	0.4	-11.2	nt
Cc1nnc(SCC(=O)Nc2sccc2C(N)=O)s1	-1.1	6.4	2.8	1.2	7.5	nt	nt	nt
O=C(O)C1(S(=O)(=O)CCC(F)=C(F)F)CC1	0.0	-1.1	98.0*	1.0	-6.2	-5.9	-6.5	nt
C/C(N)=C(/C#N)C(=O)CSc1nnc(Nc2cccc(C)c2)s1	2.6	8.1	64.0*	23.0	10.4	74.3*	-4.6	-1.9
CCOC(=O)c1cc(-c2ccco2)nn1-c1ccc(C)cc1	-3.1	0.4	-6.9	-6.8	-1.2	nt	nt	nt
CSCCC(NC(=O)c1ccco1)C(=O)N1CCN(C(c2ccccc2)c2ccccc2)CC1 (stereo not drawn)	0.9	0.5	-2.8	-3.3	2.1	nt	nt	nt
O=C(Cn1cnc2c(nnn2-c2cccc(Cl)c2)c1=O)NCc1ccccc1	7.9	32.6	52.8*	33.9	7.0	61.7*	-17.5	-5.2
CCCOc1cc(C)c(S(=O)(=O)NCc2cccs2)cc1C	1.7	3.6	-4.6	-3.7	4.2	nt	nt	nt
O=C(Nc1ccc(N2CCN(C(=O)c3ccco3)CC2)cc1)c1ccc([N+](=O)[O-])cc1Cl	-2.1	2.5	-4.7	-1.6	-31.1	nt	nt	nt
CC[N+](C)(CC)CC(=O)OCC1C(C)C=C(C)CC1C (stereo not drawn)	-0.5	0.4	55.5*	-1.4	-6.4	-2.7	-13.1	nt
CCc1ccc(OCc2cccc(C(=O)N/N=C\c3cnn(C)c3C)c2)cc1	4.5	13.7	65.5*	14.7	6.7	78.2*	-3.5	-5.9
CC(NC(=O)COC(=O)c1cc(=O)c2ccccc2o1)c1ccccc1 (stereo not drawn)	-1.7	2.0	-12.4	0.7	-4.4	nt	nt	nt
CCC1(C)C(Nc2c(C)cccc2C)=NC(=S)N1c1ccc(NC(C)=O)cc1 (stereo not drawn)	-6.1	-0.4	-9.3	1.4	-2.1	nt	nt	nt
COc1cc(C(=O)N(C)CCOc2ccccc2)ccc1OCC(=O)Nc1cccc(C(F)(F)F)c1	-1.0	-5.4	-4.2	-1.3	-27.2	nt	nt	nt
CC(C)S(=O)(=O)C1=NSC2=NC(=O)/C(=C\c3ccc(-c4cccc(C(=O)O)c4)o3)C(=N)N21	2.7	2.1	65.2*	34.5	9.1	67.5*	-7.1	4.7
CCCC(=O)N=C1SC2CS(=O)(=O)CC2N1c1ccc(-c2nc3ccc(C)cc3s2)cc1 (stereo not drawn)	1.2	2.2	-3.9	35.2	-1.1	nt	nt	nt
CC1(C)C(=O)Nc2ccccc2N1C(=O)COc1ccccc1C#N	3.0	5.4	50.2*	23.1	3.4	58.6*	-11.8	2.8
C=CCNC(=O)COC(=O)c1c2c(nc3ccccc13)CCC2	1.5	2.7	66.4*	24.2	-3.1	65.4*	-11.2	9.5*
CCCCOc1ccc(C(=O)N2CCN(CC(=O)Nc3ccc(C)cc3)CC2)cc1OC	1.1	0.1	-3.8	-4.2	2.2	nt	nt	nt
Cc1cc(NS(=O)(=O)c2ccc(NC(=O)/C=C/c3cccc(Cl)c3)cc2)no1	-2.0	0.9	-7.3	1.4	16.8	nt	nt	nt
COc1ccccc1N1CCN(C(=O)C(C)CS(=O)(=O)c2ccc3c(c2)NC(=O)CS3)CC1 (stereo not drawn)	6.7	0.3	58.8*	42.9	28.6	63.2*	-1.9	-1.0
SMILES	STEP inh	LMPTP block	Scp-1 inhibitor	DNMT1 block	SUMO1 PPI mod	Scp1 confirm	Scp-1 MG ctr	Scp1 DSF
CCOC(=O)Cn1ccc(-c2ccccc2)c(C#N)c1=O	-3.4	-1.0	-1.4	-3.8	-7.4	nt	nt	nt
CS(=O)(=O)NCCSCc1ccco1	-2.3	-0.2	97.8*	13.4	0.1	63.5*	-15.1	-4.8
NC(=O)c1ccc(NC(=O)CSc2nc3ccccc3c(=O)n2CCCN2CCOCC2)cc1	-2.6	0.9	-2.5	0.1	5.5	nt	nt	nt
O=C(O)c1ccc(COc2ccc3c4c(c(=O)oc3c2)CCC4)o1	12.2	-2.0	50.1*	43.6	0.8	45.2*	-5.7	-4.3
N#C/C(=C/c1ccccc1OCc1ccc(F)cc1)c1ccc(C(=O)O)cc1	1.7	0.5	64.7*	-8.5	-7.2	6.7	-21.3	nt
CN(C)CC(C)(C)CNS(=O)(=O)c1cccc(Cl)c1Cl	-5.0	-1.7	69.6*	-0.9	-2.7	12.0	-22.1	nt
CCCCNc1nnc(Cc2ccc(Cl)cc2)c(=O)[nH]1	27.8	5.0	96.6*	29.8	8.5	75.8*	-10.9	-2.3
CC(=O)Nc1ccc(NC(=O)C(C)OC(=O)CCCOc2ccc(Cl)c(C)c2)cc1 (stereo not drawn)	-2.9	-0.7	-3.6	2.1	-4.1	nt	nt	nt
COc1ccc(N(C(C)=O)S(=O)(=O)c2cccs2)cc1	-0.5	-0.9	-0.4	-18.3	-2.0	nt	nt	nt
CCCCC(=O)OCC(=O)c1ccc(OCC)cc1	1.2	-0.8	-6.8	-3.4	-2.5	nt	nt	nt
N#Cc1cnn(Cc2ccc(Cl)cc2)c1N	-0.8	-0.1	2.3	9.6	-0.2	nt	nt	nt
CC(=O)c1ccc(S(=O)(=O)Oc2ccc(C(=O)O)cc2Cl)cc1	-3.6	-0.7	53.0*	24.8	3.9	24.1	-6.0	nt
CCn1cc(C(=O)O)c(=O)c2cnc(N3CCN(C(=S)Nc4ccccc4)CC3)nc21	1.0	1.5	-7.2	-5.4	13.1	nt	nt	nt
C=C(C)C(=O)Nc1cccc(C2=NOC3(C2)C[C@H](C(N)=O)N(C(=O)c2ccccc2C(=O)c2ccccc2)C3)c1 (stereo partly drawn)	2.0	-0.5	83.7*	97.5*	92.0*	78.2*	5.6	-1.4
O=[N+]([O-])c1ccc2nnn(O)c2c1	-0.8	-1.5	7.5	5.4	-18.8	nt	nt	nt
Cc1c(CC(=O)O)c(=O)oc2c(C)c(OCc3ccc(F)cc3F)ccc12	3.5	1.4	27.9	1.0	-0.4	nt	nt	nt
O=C(COc1ccccc1)NC(=S)Nc1cccc2cc(O)ccc12	0.3	2.1	-7.6	-3.3	-1.0	nt	nt	nt

Screening results from PubChem.
